An excerpt weighted towards active compounds, which were near 2.5% of everything screened.
TCR-CD3 inh = inhibitors of human TCR-CD3 interaction | TAMRA-labeled TCR probe fluorescence, biochemical | inhibition, % at 9.4 µM | 0.37% of 360,000 active | AID 651800; in the data active = inhibition above about 19%;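 note: recombinant mutant TCR 2C K166C tagged with TAMRA read by polarization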
PRMT1 inh = inhibitors of human PRMT1 | recombinant PRMT1, activity-based probe fluorescence polarization | inhibition, % at 2.79 µM | 1.3% of 370,000 active | Q99873;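 active = inhibition above about 21% made by adding two undisclosed values, limit read from the data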
SIAE inh = blocks human sialic acid acetylesterase; Q9HAT2; AID 1053197; 0.69% of 370,000 active; inhibition, % at 9.66 µM; SIAE FP-Rh probe binding, fluorescence polarization;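 active = inhibition above a cutoff: mean of compounds within the control limits plus 3 SD of those, cut at about 17% in these data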
Target sequence (Q9HAT2 whole entry, looked up): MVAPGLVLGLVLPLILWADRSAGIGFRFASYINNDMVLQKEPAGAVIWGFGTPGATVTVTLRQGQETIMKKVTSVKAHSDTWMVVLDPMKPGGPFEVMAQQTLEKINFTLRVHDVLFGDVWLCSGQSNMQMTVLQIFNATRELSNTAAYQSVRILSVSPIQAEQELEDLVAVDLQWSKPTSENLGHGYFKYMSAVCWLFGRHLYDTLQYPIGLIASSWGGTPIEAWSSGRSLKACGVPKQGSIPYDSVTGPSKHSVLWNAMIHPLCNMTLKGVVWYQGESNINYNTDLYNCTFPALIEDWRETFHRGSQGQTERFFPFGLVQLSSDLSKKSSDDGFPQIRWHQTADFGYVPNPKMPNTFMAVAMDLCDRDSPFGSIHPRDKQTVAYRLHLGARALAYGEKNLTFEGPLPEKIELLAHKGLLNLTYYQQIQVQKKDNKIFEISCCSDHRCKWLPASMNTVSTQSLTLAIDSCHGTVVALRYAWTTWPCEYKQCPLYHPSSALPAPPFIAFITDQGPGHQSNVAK
mABHD4 FP = ABHD4 (mouse) inhibition, primary FP screen; AID 720543; inhibition, % at 8.92 µM; 0.54% of 370,000 active; Q8VD66; purified mABHD4, FP-Rh probe fluorescence polarization;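 active = inhibition exceeding the mean over every tested compound plus 3 SD, cut at about 30% in these data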
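Assay system: wild-type mouse ABHD4 protein; compound: single nominal dose of 8.92 µM, 0.89% DMSO final; schedule: 45 min + 60 min at 25 °C; measured by: FP readout, ex 525 nm / em 598 nm; evaluation: % inhibition of FP-Rh probe binding versus controls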
HTRA1 inhibitor = blocks human HTRA1 serine peptidase; 0.5% of 340,000 active; inhibition, % at 5.96 µM; recombinant HTRA1, FP-rhodamine activity-based probe, fluorescence polarization; in the data active = inhibition above about 36%
PRMT1 confirm = PRMT1 (human) inhibition, FP confirmation. 42% of 3,300 active. inhibition, % at 2.79 µM. shares compounds with PRMT1 inh. recombinant His-PRMT1, activity-based probe fluorescence polarization;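 active = mean inhibition across replicates above the hit cutoff derived for the earlier primary screen, cut at about 22% in these data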
Of the large screens only hits and unclear results are named; the others gave an inactive call (follow-up assays come after a bar, where shown).

CC(=O)c1sc2nsc(SCCN3CCOCC3)c2c1N	PRMT1 inh 67 (no result: HTRA1 inhibitor) | PRMT1 confirm inactive
CCc1nnc(NC(=O)c2cc(-c3ccccn3)nc3ccc(Br)cc23)s1	none
Oc1ccccc1C=Nc1cccc2ccccc12	none
COC(=O)c1ccc(-c2ccco2)n1Cc1nc(-c2ccc(OC)c(OC)c2)oc1C	PRMT1 inh 29 | PRMT1 confirm inactive
O=[N+]([O-])c1cccc(C(=S)N2CCN(c3ccccc3)CC2)c1	PRMT1 inh 35 | PRMT1 confirm inactive
COc1ccc(Cn2cc([N+](=O)[O-])nc2C)cc1[N+](=O)[O-]	none
COc1c(O)cccc1[C@@H](O)C1CCN(CCc2ccc(F)cc2)CC1	PRMT1 inh 35.8 | PRMT1 confirm inactive
CCCCC[C@@H](C)N1C[C@H](COCc2ccccc2)Oc2cc(N3CC[C@H](O)C3)ccc2S1(=O)=O	none (no result: HTRA1 inhibitor)
CCC[n+]1c(C)sc2c(OC)ccc(OC)c21	PRMT1 inh 40 | PRMT1 confirm inactive
O=C(NC(=S)NCc1ccccc1)c1ccccc1F	none
O=Nc1ccccn1	none (no result: HTRA1 inhibitor)
O=C1C2C3C=CC(CNS(=O)(=O)c4ccccc4)(O3)C2C(=O)N1c1ccc(Cl)cc1 (stereo unspecified)	PRMT1 inh 80 | PRMT1 confirm 69
COc1cc(OC)c(NC(=O)c2cc(S(=O)(=O)N3CCOCC3)cn2C)cc1Cl	none
N=C1/C(=C/c2cccn2Cc2ccc(Cl)cc2)C(=O)N=C2SC=CN12	none
O=C1C=CC(=O)N1c1cccc(-c2ccccc2)c1	PRMT1 inh 91 | PRMT1 confirm 94
O=C(CCNc1ccccc1)c1cccc([N+](=O)[O-])c1	PRMT1 inh 36.5 | PRMT1 confirm 30.4
CCOc1ccc(N2C(=O)CC(Sc3nc4ccc(OCC)cc4s3)C2=O)cc1 (stereo unspecified)	none
Cc1ccc(C)c(S(=O)(=O)N2CCN(Cc3cc4c(cc3O)OCO4)CC2)c1	PRMT1 inh 45.5 | PRMT1 confirm inactive
CCOC(=O)C1CCN(C2CC(=O)N(c3ccc(OCC)cc3)C2=O)CC1 (stereo unspecified)	PRMT1 inh 45.4 | PRMT1 confirm inactive
O=C(/C=C/c1ccccc1)c1ccc(NC2=NCCCS2)cc1	none
Cc1ccc(NN2C(=O)C=C(c3ccccc3)C2=O)cc1	PRMT1 inh 35 (no result: HTRA1 inhibitor) | PRMT1 confirm inactive
CCOC(=O)C1CSC2(CCC(c3ccccc3)CC2)N1 (stereo unspecified)	PRMT1 inh 47.5 | PRMT1 confirm 27.5
COc1ccccc1NC(=O)c1cc(=O)[nH]c2ccccc12	PRMT1 inh 25 | PRMT1 confirm inactive
CC(=O)Nc1ccc(NC(=O)c2nc(S(=O)(=O)Cc3ccccc3)ncc2Cl)cc1	PRMT1 inh 30 | PRMT1 confirm 23
O=c1[nH]sc2ccccc12	PRMT1 inh 72.3 | PRMT1 confirm 85.6
Cc1cccc(N2C(=O)CC(Sc3ncn[nH]3)C2=O)c1 (stereo unspecified)	PRMT1 inh 58 | PRMT1 confirm 55
CN(C)C(CNC(=O)c1cccc(S(=O)(=O)Nc2ccc(SC(F)F)cc2)c1)c1ccccc1 (stereo unspecified)	PRMT1 inh 44.4 | PRMT1 confirm 62.3
O=c1[nH]c2cc3c(cc2cc1CN(Cc1nnnn1CC1CCCO1)C1CCCC1)OCO3 (stereo unspecified)	none
Cc1ccc(/C=C/C(=O)OCC(=O)N(C)c2c(N)n(Cc3ccccc3)c(=O)[nH]c2=O)o1	PRMT1 inh 44 | PRMT1 confirm inactive
O=[N+]([O-])c1ccc(N=Cc2sc3ccccc3c2O)cc1	PRMT1 inh 49 | PRMT1 confirm inactive
CCCOC(=O)c1c(NC(=O)C2C3C=CC(C3)C2C(=O)O)sc2c1CCC(C)C2 (stereo unspecified)	PRMT1 inh 52 | PRMT1 confirm inactive
Cc1ccsc1/C=C/C1=Cc2c(sc(NC(=O)CSc3n[nH]c(N)n3)c2C#N)C(C)(C)C1	PRMT1 inh 41 | PRMT1 confirm inactive
COc1ccc(NC(=O)/C=C/C(=O)O)c([N+](=O)[O-])c1	PRMT1 inh 43 | PRMT1 confirm inactive
Cc1cc(/C=N/NC(=O)C(=O)NCc2ccccn2)c(C)n1-c1ccccc1	none
O=C(CSC1=NCCS1)Nc1ccc(S(=O)(=O)N2CCCCCC2)cc1	PRMT1 inh 38 | PRMT1 confirm 52
COc1ccc(C2NC(=S)N3C(c4ccc(OC)cc4)NC(=S)N23)cc1 (stereo unspecified)	PRMT1 inh 46 | PRMT1 confirm inactive
Cc1cc(C)c(C)c(S(=O)(=O)N2C(=S)NC(=O)C2C(C)C)c1C (stereo unspecified)	PRMT1 inh 28 | PRMT1 confirm inactive
Cc1ccc(C)c(NC(=O)C2C3C=CC(O3)C2C(=O)O)c1 (stereo unspecified)	PRMT1 inh 78.6 | PRMT1 confirm 37.9
Cc1ccc(CN(C)C(=O)c2ccc3c(c2)NC(=O)CS3)o1	PRMT1 inh 40 | PRMT1 confirm inactive
CCC(/C=C1\Oc2ccc(OC)cc2N1C)=C\c1sc2ccccc2[n+]1CCCS(=O)(=O)[O-]	PRMT1 inh 49.4 | PRMT1 confirm inactive
COc1cccc(CC(=O)NCC2CCN(C(=O)C(=O)c3cccs3)CC2)c1	none (no result: HTRA1 inhibitor)
O=C(Nc1ncccc1O)c1ccc2c(c1)OCCO2	none
O=C(Cc1cccc(NC(=O)C2CCN(S(=O)(=O)c3cccc([N+](=O)[O-])c3)CC2)c1)Nc1cccc(C(=O)N2CCCCC2)c1	none
Cc1ccc(S(=O)(=O)N2CCOC2CNC(=O)C(=O)NCCCN2CCOCC2)cc1 (stereo unspecified)	none
COP(=O)(O)C(C)NC(=O)OCc1ccccc1 (stereo unspecified)	none (no result: TCR-CD3 inh, HTRA1 inhibitor)
CC(=O)C1=C(C)Nc2cc(C(F)(F)F)ccc2S1	PRMT1 inh 27.7 | PRMT1 confirm inactive
c1ccc2c(c1)Nc1nccnc1S2	PRMT1 inh 49 | PRMT1 confirm 47
COc1cccc(Nc2n[nH]c(=S)s2)c1	PRMT1 inh 43 | PRMT1 confirm 36
Cc1ccc(/C=C/C(=O)Nc2cccc3ncccc23)o1	PRMT1 inh 69.0 | PRMT1 confirm 28.2
C/C(=N\NS(=O)(=O)c1ccc(C(C)(C)C)cc1)c1ccccc1	none
Oc1ccc(/C=N/Nc2ccc(C(F)(F)F)cn2)cc1	none
CC(C)c1ccc(Nc2c([N+](=O)[O-])c(=O)n(C)c3ccccc23)cc1	none
COc1ccc(N2CCN(CCCNC(=O)C3CCC(CNc4nc(=S)[nH]c5ccccc45)CC3)CC2)cc1 (stereo unspecified)	none
O=C1NC[C@H](CCCCN2C[C@H](Cc3ccc(O)cc3)N(CCc3ccccc3)C(=O)C2=O)N(CCc2ccc(O)cc2)C1=O	none (no result: HTRA1 inhibitor)
COC(=O)Cc1c(O)ccn(CCc2c[nH]c3ccccc23)c1=O	none
COc1ccccc1-n1c(SC)nc(O)cc1=O	PRMT1 inh 25 | PRMT1 confirm inactive
CC(=O)Nc1ccc(NC(=O)CC2SC(=O)N(CC(=O)c3ccccc3)C2=O)cc1 (stereo unspecified)	PRMT1 inh 28.6 | PRMT1 confirm inactive
CC(C)Oc1ccc(C(=O)NCC(=O)N2CCN(S(=O)(=O)/C=C/c3ccccc3)CC2)cc1	none

Screening results deposited in PubChem BioAssay by The Scripps Research Institute Molecular Screening Center.
